Source: ChEMBL document CHEMBL1147162, “Synthesis, pharmacological evaluation and electrochemical studies of novel 6-nitro-3,4-methylenedioxyphenyl-N-acylhydrazone derivatives: Discovery of LASSBio-881, a new ligand of cannabinoid receptors” (2007)
Activity calls are given as the source filed them.

Tests used:
Mus musculus [1] = assay: Antiinflammatory activity against TPA-induced ear edema in Swiss mouse at 300 umol/kg, po after 6 hrs; type: functional
How it was run: (§1)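 Fasted Swiss mice received an oral dose of 300 µmol/kg (5% arabic gum suspension) 1 h before topical challenge on the right ear (20 µl acetone): AA 500 µg/ear or TPA 2 µg/ear. The left ear got acetone. Ears were weighed from 7 mm punches 1 h after AA or 6 h after TPA. Inhibition = (C−T)/C×100 vs vehicle.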

Rattus norvegicus [2] = assay: Antiinflammatory activity against carrageenan-induced paw edema in Wistar rat; type: functional; conditions: read-out: ID50 (the source's name)
How it was run: (§2)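 Fasted Wistar rats of both sexes (150–200 g) were dosed orally at 300 µmol/kg in 5% arabic gum in saline. One hour later they were injected subplantar with 0.1 mg/paw carrageenan, with saline in the contralateral paw. Paw volume was read by plethysmometer 3 h later as the difference between the paws. Results are % inhibition vs vehicle; ID50 is also given.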

Mus musculus [3] = assay: Antiinflammatory activity against AA-induced ear edema in Swiss mouse at 300 umol/kg, po after 1 hr; type: functional; how it was run: as §1
Mus musculus [4] = assay: Antihyperalgesic effect against formalin-induced pain in mouse at 100 umol/kg, po assessed as licking activity in inflammatory phase; type: functional
How it was run: (§3)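 Mice injected subplantar in one hind paw with 20 µL 2.5% formalin; compounds given orally at 100 µmol/kg in 5% arabic gum 60 min before. Time spent licking or biting the injected paw was recorded, with the neurogenic phase at 0–5 min and the inflammatory phase at 15–30 min. Percent inhibition is vs vehicle (ANOVA/Dunnett).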

Rattus norvegicus [5] = assay: Antiinflammatory activity against carrageenan-induced paw edema in Wistar rat at 300 umol/kg, po after 3 hrs; type: functional; how it was run: as §2
Mus musculus [6] = assay: Antihyperalgesic effect against formalin-induced pain in mouse at 100 umol/kg, po assessed as licking activity in neurogenic phase; type: functional; how it was run: as §3
Lymphocyte = assay: Inhibition of lymphocyte proliferation; type: functional, cell-based
How it was run: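 Nylon wool-enriched splenic T cells in supplemented DMEM + 1% nutridoma were cultured in triplicate with soluble anti-CD3 (2% v/v 145.2C11) and PMA 0.5 ng/mL plus compound for 3 days at 37 °C in 7% CO2. [3H]thymidine (1.0 µCi/well) was added for the last 18 h and incorporation counted; at least 3 experiments.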

T-cell [7] = assay: Induction of anti CD3-stimulated T-lymphocyte necrosis after 48 hrs; type: functional
How it was run: (§4)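 Nylon wool-enriched mouse splenic T cells (10^6/mL, DMEM + 1% nutridoma) were stimulated with anti-CD3 (145.2C11) plus PMA, with or without compound at 10 µM, for 48 h at 37 °C in 7% CO2. They were stained with FITC-annexin V (apoptosis) and 7-AAD (necrosis) and analysed by flow cytometry. Runs were in triplicate with at least 3 experiments.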

[8] = tested on: Radical scavenging activity; assay: Antioxidant activity assessed as DPPH radical scavenging activity at 0.1 mM; type: functional
Mus musculus [9] = assay: Antinociceptive activity in Swiss mouse at 100 umol/kg, po assessed as increase in latency time; type: functional, organism-based
How it was run: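 Hot plate held at 55 ± 1 °C. Swiss mice of both sexes (18–25 g), fasted 8 h, were given 100 µmol/kg orally. Latency to first paw licking or jumping was read at 0, 30, 60, 90 and 120 min, with a 25 s cut-off. Morphine 39.5 µmol/kg was the positive control; n = 7–10.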

[10] = Antioxidant activity assessed as hydroxyl radical degradation at 0.5 mM; type: functional
How it was run: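 2-Deoxy-D-ribose (10 mM) was incubated with Hepes pH 7.2 (10 mM), compound in DMSO (0.5 mM) and H2O2 (1 mM) for 1 h at 37 °C, started with Fe(NH4)2(SO4)2 10 µM. Results are % degradation vs vehicle.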

[11] = Antioxidant activity assessed as superoxide degradation at 0.25 mM; type: functional
How it was run: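 The reaction was started with xanthine oxidase (~0.2 U/mL). Cytochrome c reduction was read spectrophotometrically at the Soret band as ΔA/min; % degradation is relative to vehicle.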

T-cell [12] = assay: Induction of anti CD3-stimulated T-lymphocyte apoptosis after 48 hrs; type: functional; how it was run: as §4
[13] = biological target: Cannabinoid receptor 1 (Mus musculus) (UniProt P47746); assay: Displacement of [3H]SR141716A from CB1 cannabinoid receptor in Swiss mouse brain homogenate; type: tissue-based
How it was run: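 Swiss mouse (30–40 g) whole-brain membranes, 160 µg protein, were incubated with 10 nM [3H]SR141716A plus PMSF (FAAH inhibitor) in Tris/EDTA/MgCl2 buffer with fatty acid-free BSA, pH 7.4, for 1 h at 30 °C. Nonspecific binding was set with 100 µM AM281. Samples were filtered on PEI-treated filters and counted by scintillation; n = 5 animals.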

Chain of Cannabinoid receptor 1 (Mus musculus) (P47746 whole entry): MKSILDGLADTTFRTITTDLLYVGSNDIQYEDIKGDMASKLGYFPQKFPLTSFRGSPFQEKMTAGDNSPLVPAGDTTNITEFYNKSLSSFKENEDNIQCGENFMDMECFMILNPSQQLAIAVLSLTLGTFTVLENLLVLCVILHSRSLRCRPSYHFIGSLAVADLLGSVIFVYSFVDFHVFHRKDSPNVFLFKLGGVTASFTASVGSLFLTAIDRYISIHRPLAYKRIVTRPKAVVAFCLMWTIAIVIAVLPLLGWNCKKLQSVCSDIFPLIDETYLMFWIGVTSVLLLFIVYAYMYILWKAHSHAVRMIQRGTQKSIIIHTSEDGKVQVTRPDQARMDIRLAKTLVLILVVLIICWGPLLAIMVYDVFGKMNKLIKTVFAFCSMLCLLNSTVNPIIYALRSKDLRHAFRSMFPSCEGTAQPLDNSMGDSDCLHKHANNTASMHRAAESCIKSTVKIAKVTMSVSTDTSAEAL

Compound	inhibition in vivo at 300 µmol/kg (Mus musculus [1]) [%]	ED50 (Rattus norvegicus [2]) [µmol/kg]	inhibition in vivo at 300 µmol/kg (Mus musculus [3]) [%]	inhibition in vivo at 100 µmol/kg (Mus musculus [4]) [%]	inhibition in vivo at 300 µmol/kg (Rattus norvegicus [5]) [%]	inhibition in vivo at 100 µmol/kg (Mus musculus [6]) [%]	other results
CS(=O)(=O)Nc1ccc([N+](=O)[O-])cc1Oc1ccccc1 [NIMESULIDE]	-10.6	22.7	100	70.3	57.5	9.3	–
O=C(N/N=C/c1cccs1)c1ccc2c(c1)OCO2	-10.5	14.3	-1.6	48.6	29.7	17.9	–
CC(C)(C)c1cc(/C=N/NC(=O)c2cc3c(cc2[N+](=O)[O-])OCO3)cc(C(C)(C)C)c1O	24.1	195	36	13.4	31.7	44.5	Activity (Lymphocyte): Active; Activity (T-cell [7]): 0%; Activity [8]: 32%; Activity (Mus musculus [9]): Active; Activity [10]: 84.6%; Activity [11]: -2.9%; Activity (T-cell [12]): 43.8%; Activity [13]: 71%
O=C(N/N=C/c1cccs1)c1cc2c(cc1[N+](=O)[O-])OCO2	–	–	–	–	3.4	–	–
O=C(N/N=C/c1ccc[nH]1)c1cc2c(cc1[N+](=O)[O-])OCO2	–	–	–	–	20.9	–	–
O=C(N/N=C/c1ccccc1)c1cc2c(cc1[N+](=O)[O-])OCO2	–	–	–	1.5	3.5	-21.1	Activity [8]: 7.49%; Activity [10]: 83.2%; Activity [11]: 19.6%
O=C(N/N=C/c1ccccn1)c1cc2c(cc1[N+](=O)[O-])OCO2	–	–	–	–	22.8	–	–
O=C(N/N=C/c1ccncc1)c1cc2c(cc1[N+](=O)[O-])OCO2	–	–	–	–	13.3	–	–
CC(C)(C)c1cc(/C=N/NC(=O)c2ccc3c(c2)OCO3)cc(C(C)(C)C)c1O	-19.6	96.5	26.7	3.1	36.4	4.1	Activity [8]: 45.7%; Activity [10]: 85.2%
CCCCC/C=C\C/C=C\C/C=C\C/C=C\CCCC(=O)NCCO [ANANDAMIDE]	–	–	–	–	–	–	Activity (T-cell [7]): 0.1%; Activity (T-cell [12]): 50.8%
O=C(N/N=C/c1ccco1)c1cc2c(cc1[N+](=O)[O-])OCO2	–	–	–	–	4.1	–	–
